The record followed here is ChEMBL document CHEMBL1126251, “alpha-Methylated analogues of triiodothyroalkanoic acids: synthesis and biological activity” (J Med Chem, 1992).

Several values for one entry are separate records, joined by “and”; a condition that tells them apart may be missing. Equal entries are not always repeated.

Assay [1] can be described thus: In vitro concentration required to displace [125I]L-T3 from Thyroid receptor of rat hepatic nuclei. In outline: (§1)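 Hepatic nuclear fraction from thyroidectomized rats in 0.25 M sucrose, 1.1 mM MgCl2, 2 mM EDTA, 5 mM DTT, 20 mM Tris pH 7.85 (83 μg DNA/mL). Incubated with [125I]-L-T3 (final 0.075 nM) and competitor at 0.025–100 nM, five to eight concentrations, quadruplicate. Nonspecific binding measured with 1 μM unlabeled T3. IC50 from Hill plot x-intercept; Ki calculated from IC50; relative affinity = Ki(L-T3)/Ki(analogue).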

The nature of assay [2]: Affinity to rat hepatic nuclei relative to L-T3 (Thyroid receptor). The method, boiled down:
as §1

Assay [3] deals with T1, Glycerol-3-phosphate dehydrogenase [NAD(+)], cytoplasmic (Rattus norvegicus) (UniProt O35077).
T1 sequence (whole entry): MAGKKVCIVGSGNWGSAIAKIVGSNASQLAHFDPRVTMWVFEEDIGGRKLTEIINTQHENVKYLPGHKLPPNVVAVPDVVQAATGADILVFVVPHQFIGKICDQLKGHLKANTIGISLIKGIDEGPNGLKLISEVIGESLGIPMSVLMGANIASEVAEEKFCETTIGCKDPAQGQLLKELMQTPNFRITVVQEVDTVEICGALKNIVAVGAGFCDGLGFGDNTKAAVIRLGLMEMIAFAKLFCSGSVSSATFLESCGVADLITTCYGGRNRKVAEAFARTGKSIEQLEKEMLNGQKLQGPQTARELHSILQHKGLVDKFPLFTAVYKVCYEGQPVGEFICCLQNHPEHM
Kind of assay: Effect on rat hepatic glycerophosphate dehydrogenase alpha (GPD) activity 3 days after injection of 10e-6 mol/kg.

For assay [4], the target named is T1, Glycerol-3-phosphate dehydrogenase [NAD(+)], cytoplasmic (Rattus norvegicus). Kind of assay: Effect on rat hepatic glycerophosphate dehydrogenase alpha (GPD) activity relative to L-T3.
Assay [5] has as its target T2, NADP-dependent malic enzyme (Rattus norvegicus) (UniProt P13697).
T2 sequence (whole entry): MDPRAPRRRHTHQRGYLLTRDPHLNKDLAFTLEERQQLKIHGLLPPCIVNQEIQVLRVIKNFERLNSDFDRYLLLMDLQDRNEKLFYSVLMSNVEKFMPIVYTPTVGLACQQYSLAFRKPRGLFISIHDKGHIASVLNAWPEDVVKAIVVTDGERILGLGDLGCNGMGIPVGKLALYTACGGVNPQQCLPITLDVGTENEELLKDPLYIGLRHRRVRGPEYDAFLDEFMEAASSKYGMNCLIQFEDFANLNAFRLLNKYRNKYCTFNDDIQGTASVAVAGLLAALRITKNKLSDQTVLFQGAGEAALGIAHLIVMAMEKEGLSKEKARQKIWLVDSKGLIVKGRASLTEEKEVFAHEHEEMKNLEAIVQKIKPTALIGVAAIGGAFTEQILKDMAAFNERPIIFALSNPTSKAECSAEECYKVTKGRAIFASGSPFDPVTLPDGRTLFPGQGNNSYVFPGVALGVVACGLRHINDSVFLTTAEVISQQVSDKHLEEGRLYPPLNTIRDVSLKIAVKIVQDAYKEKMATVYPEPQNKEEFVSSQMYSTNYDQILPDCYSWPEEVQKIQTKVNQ
Nature of the assay: Effect on rat hepatic Malic enzyme activity relative to L-T3.

The target of assay [6] is T2, NADP-dependent malic enzyme (Rattus norvegicus). Nature of the assay: Effect on rat hepatic Malic enzyme activity 3 days after injection of 10e-5 mol/kg. In outline:
(§2)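 Liver homogenized in 0.25 M sucrose, 1 mM EDTA, 100 mM Tris pH 7.5, then spun at 2000g and 40000g to give cytoplasmic fraction. Malic enzyme activity followed as NADP+ reduction at 340 nm, normalized to Bradford protein. Reported as increase over vehicle controls, nmol/min per mg protein. Two rats per dose, duplicate assays.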

The target is the same in assay [7]. Kind of assay: Effect on rat hepatic Malic enzyme activity 3 days after injection of 10e-6 mol/kg. In outline: as §2
For assay [8], the species on record is Rattus norvegicus. Nature of the assay: Affinity to rat hepatic nuclei relative to L-T3. In kind it is functional. The method, boiled down:
as §1

A short description of assay [9]: (§3) In vitro concentration required to displace [125I]L-T3 from rat hepatic nuclei.
Assay [10] has as its system Rattus norvegicus. Nature of the assay: Effect on the plasma cholesterol levels after subcutaneous administration of 4 nmol/kg in Dawley rats. In kind it is functional. In outline:
(§4)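 Normal Sprague-Dawley rats (265 ± 10 g) on pellet diet with 2% cholesterol and 1% cholic acid for 7 days, given daily subcutaneous injections at 4–16 nmol/kg. Five rats per group; values in mg/dL ± SD. Significance tested against vehicle-treated cholesterol-diet controls.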

The test system of assay [11] is Rattus norvegicus. Kind of assay: Effect on the plasma cholesterol levels after subcutaneous administration of 8 nmol/kg in Dawley rats. It is filed as functional. The arrangement: unit: mg/dL. The method, boiled down: as §4
The species named for assay [12] is Rattus norvegicus. Described as §3. In kind it is functional, organism-based. In outline:
as §1

The target in assay [13] is T1, Glycerol-3-phosphate dehydrogenase [NAD(+)], cytoplasmic (Rattus norvegicus). Kind of assay: Effect on rat hepatic alpha-glycerophosphate dehydrogenase (GPD) activity 3 days after injection of 10e-5 mol/kg.
Assay [14] has the same target. Nature of the assay: Effect on rat hepatic alpha-glycerophosphate dehydrogenase (GPD) activity 3 days after injection of 10e-6 mol/kg.
The target is the same in assay [15]. Nature of the assay: Effect on rat hepatic alpha-glycerophosphate dehydrogenase (GPD) activity relative to L-T3.
Assay [16] has as its target T2, NADP-dependent malic enzyme (Rattus norvegicus). Nature of the assay: Effect on rat hepatic malic enzyme(ME) activity relative to L-T3.
For assay [17] the target is unchanged. Kind of assay: Effect on rat hepatic malic enzyme(ME) activity 3 days after injection of 10e-6 mol/kg. The method, boiled down:
as §2

In assay [18] the test system is Rattus norvegicus. Nature of the assay: Effect on the plasma cholesterol levels after subcutaneous administration of 16 nmol/kg in Dawley rats. In kind it is functional. In outline:
as §4

Assay [19] deals with Rattus norvegicus. Nature of the assay: Effect on the plasma cholesterol levels after subcutaneous administration of 16 nmol/kg in Dawley rats. p < 0.01. In kind it is functional. In outline: as §4

Turning to `CC(N)(Cc1cc(I)c(Oc2cc(I)c(O)c(I)c2)c(I)c1)C(=O)O` (stereo not given), affinity in assay [1] was put at a Ki of 63.3 nM. The Relative affinity in assay [2] stood at 2%.
As for `CC(Cc1cc(I)c(Oc2ccc(O)c(I)c2)c(I)c1)C(=O)O` (racemic), in assay [3], the GDPactivity (nM min-1 mg-1) is 7.8 and 12.1. Also, the L-T3 in assay [4] is 77%; in [5] it was 62%. Further, the values for the ME increase (nM min-1 mg-1) in assay [6] and in assay [7] were 18.6 and 13.1, respectively. In the assay filed under Rattus norvegicus [8], the T3 was determined as 61%. In assay [9], the affinity corresponds to a Ki of 2.56 nM.
`CC(Cc1cc(I)c(Oc2cc(I)c(O)c(I)c2)c(I)c1)C(=O)O` (racemic): the L-T3 in assay [4] is 36%; in assay [5] it was 42%. Further, the ME increase (nM min-1 mg-1) in [6] is 14.7; in assay [7], 6.8. Also, the T3 in the assay listed under Rattus norvegicus [8] is reported as 12%. Affinity in assay [9] was put at a Ki of 13 nM.
With `CC(C(=O)O)c1cc(I)c(Oc2ccc(O)c(I)c2)c(I)c1` (racemic) [listing 1 of 2 here], the Activity in the assay on Rattus norvegicus [10] is on record as 259; in the assay with Rattus norvegicus [11], 216. In addition, in the assay listed under Rattus norvegicus [12], the affinity corresponds to a Ki of 9.03 nM. In the assay filed under Rattus norvegicus [8], this compound gave a T3 of 17%.
With `CC(C(=O)O)c1cc(I)c(Oc2ccc(O)c(I)c2)c(I)c1` (racemic) [listing 2 of 2 here], the GDP activity (nM min-1 mg-1) was 6.6 in [13] and 1.5 in assay [14]. Moreover, the L-T3 came to 31% in assay [15] and 41% in [16]. Moreover, the results for the ME increase (nM min-1 mg-1) in [5] and in assay [17] were 15.5 and 5.6, respectively.
In the case of `CC(C(=O)O)c1cc(I)c(Oc2ccc(O)c(I)c2)c(I)c1` (stereo in doubt), the Activity in the assay with Rattus norvegicus [18] was found to be 119; with Rattus norvegicus [10] it was 262; with Rattus norvegicus [11], 147.
As for `N[C@@H](Cc1cc(I)c(Oc2ccc(O)c(I)c2)c(I)c1)C(=O)O` [LIOTHYRONINE], the GDPactivity (nM min-1 mg-1) in assay [3] was 7.5 and 18.3. Besides, the L-T3 in assay [4] and in [5] was 100% each time. Besides, the ME increase (nM min-1 mg-1) in assay [6] came to 31.8; in assay [7], 19.5. Besides, the figures for the Activity in the assay on Rattus norvegicus [18], in the assay with Rattus norvegicus [10] and with Rattus norvegicus [11] were 101, 251 and 138, respectively. This compound also came in with a T3 in the assay listed under Rattus norvegicus [8] of 100%.
For the compound `O=C(O)CCc1cc(I)c(Oc2ccc(O)c(I)c2)c(I)c1` [THYROPROPIC ACID], the L-T3 in assay [4] was 43%; in assay [5], 36%. Further, the ME increase (nM min-1 mg-1) in [6] is 12.9; in assay [7] it was 5.5. In addition, the Activity came to 202 in the assay with Rattus norvegicus [19] and 285 in the assay on Rattus norvegicus [11].
As for `O=C(O)Cc1cc(I)c(Oc2ccc(O)c(I)c2)c(I)c1` [TIRATRICOL], the GDP activity (nM min-1 mg-1) is 12.9 in assay [13] and 4.8 in assay [14]. Also, the L-T3 in assay [15] and in [16] was 69% each time. Further, the ME increase (nM min-1 mg-1) in assay [5] was 22.5; in assay [17], 13. This compound also registered a T3 in the assay listed under Rattus norvegicus [8] of 199%.

In general, Ki refers to a dissociation constant, usually derived from enzyme kinetics or from competition with a known ligand.
